This is an account of results in ChEMBL document CHEMBL4177589, “In silico analysis and in vitro evaluation of immunogenic and immunomodulatory properties of promiscuous peptides derived from Leishmania infantum eukaryotic initiation factor” (2017).

Calls of active or inactive are those of the source. The rule behind the calls is not given here.

The test system of experiment [1] is BMDC. Description: Immunomodulatory activity in LPS stimulated BALB/c mouse bone marrow-derived dendritic cells assessed as increase in IL-12 level at 10 ug/ml after 24 hrs by FACS analysis (reference value: 44%). The class given is functional.
The test system of experiment [2] is Splenocyte. Briefly: Induction of cell proliferation in splenocytes isolated from BALB/c mouse infected with Leishmania major MRHO/SU/59/P, zymodeme LV39 assessed as increase in [3H]-thymidine incorporation at 1 to 10 ug/ml […] and measured after 18 hrs by liquid scintillation counter method. The class given is functional, cell-based. Put shortly:
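Female BALB/c mice were infected subcutaneously with 2×10^6 stationary-phase L. major promastigotes. Splenocytes were taken one month later and plated in triplicate at 2×10^6 cells/mL with peptide at 1, 5 or 10. Cultures ran 96 h at 37°C, 5% CO2, with 3H-thymidine (2 µCi/mL) added for the last 18 h and read by scintillation. The result is Δcpm against medium wells; Δcpm >2000 with SI >2 counted as positive.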
On the technique in general: Uptake of a labelled nucleoside into DNA is a usual measure of proliferation.

Experiment [3] concerns BMDC. Description: Immunomodulatory activity in […] mouse bone marrow-derived dendritic cells assessed as up-regulation of co-stimulatory molecules at 10 ug/ml after 24 hrs by FACS analysis. The class given is functional, cell-based. (Flow cytometry measures light scatter and fluorescence of single cells or particles in a stream.)
Experiment [4] has as its system BMDC. Description: Immunomodulatory activity in LPS stimulated BALB/c mouse bone marrow-derived dendritic cells assessed as increase in IL-10 level at 10 ug/ml after 24 hrs by FACS analysis (reference value: 27%). The format is functional.
Experiment [5] concerns BMDC. Briefly: Immunomodulatory activity in […] mouse bone marrow-derived dendritic cells assessed as increase in IL-10 level at 10 ug/ml after 24 hrs by FACS analysis. The class given is functional, cell-based.
Experiment [6] concerns BMDC. Description: Immunomodulatory activity in LPS stimulated BALB/c mouse bone marrow-derived dendritic cells assessed as increase in IFN-gamma level at 10 ug/ml after 24 hrs by FACS analysis (reference value: 20%). The format is functional.
Experiment [7] concerns BMDC. Briefly: Immunomodulatory activity in LPS stimulated BALB/c mouse bone marrow-derived dendritic cells assessed as increase in surface CD80 expression at 10 ug/ml after 24 hrs by FACS analysis (reference value: 26%).
The test system of experiment [8] is BMDC. Description: Immunomodulatory activity in LPS stimulated BALB/c mouse bone marrow-derived dendritic cells assessed as up-regulation of TNF-alpha mRNA expression at 10 ug/ml after 2 to 12 hrs by qPCR analysis. The format is functional, cell-based. Put shortly: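 Day-9 BM-DCs (5×10^6 per group) were cultured with peptide for 2, 6 and 12 h, with LPS and medium controls. TNF-α mRNA was measured by RT and semi-quantitative PCR, and products were run on 2% agarose gels. Band densitometry was normalised to β-actin and given as arbitrary units, from three independent experiments.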
(In qPCR the cycle at which signal appears reflects the starting amount.)

Experiment [9] deals with BMDC. Description: Immunomodulatory activity in LPS stimulated BALB/c mouse bone marrow-derived dendritic cells assessed as increase in IL-4 level at 10 ug/ml after 24 hrs by FACS analysis (reference value: 48%). The format is functional.
Experiment [10] relates to BMDC. Briefly: Immunomodulatory activity in […] mouse bone marrow-derived dendritic cells assessed as increase in IL-12 level at 10 ug/ml after 24 hrs by FACS analysis. The format is functional, cell-based.
The test system of experiment [11] is BMDC. Description: Immunomodulatory activity in LPS stimulated BALB/c mouse bone marrow-derived dendritic cells assessed as increase in surface CD86 expression at 10 ug/ml after 24 hrs by FACS analysis (reference value: 58%).

With H-PKDIQVALFSATMPEEVL-OH, the result in experiment [1] was inactive. Further, the result in experiment [2] was Active.

As to H-FLDDQPGVRPIPSFDDM-OH, in experiment [1], the result was inactive. Also, the result in experiment [2] was Active.

For H-IQQRAIAPFTRGGDII-OH, the outcome in experiment [3], in experiment [5], in [8], in experiment [10] and in [2] was Active. Further, the Activity in experiment [4] stood at 43%; in experiment [6] it was 40%; in experiment [1], 65%; in [7], 43%; in experiment [9], 64%; in experiment [11], 77%.

H-TRELALQTAEVISRIGE-OH: the result in experiment [1] was inactive. Besides, the result in experiment [2] was Active.

Take H-KPSSIQQRAIAPFTRGG-OH: in experiment [1], the outcome was inactive. Also, the outcome in experiment [2] was Active.
